{
  "source": "ChEMBL document CHEMBL4665798",
  "about": "“Novel Human Urate Transporter 1 Inhibitors as Hypouricemic Drug Candidates with Favorable Druggability” (J Med Chem, 2020)",
  "key": {"[1]": {"test": "Cmax in Sprague-Dawley rat at 20 mg/kg, po by LC-MS analysis", "format": "ADME, organism-based", "parameters": "route oral, dose 20 mg/kg", "conditions": "in vivo"}, "[2]": {"test": "AUC (0 to t) in Sprague-Dawley rat at 20 mg/kg, po by LC-MS analysis", "format": "ADME, organism-based", "parameters": "dose 20 mg/kg", "conditions": "in vivo"}, "[3]": {"test": "Cmax in male Kunming mouse at 50 mg/kg, po by LC-MS/MS analysis", "format": "ADME, organism-based", "parameters": "route oral, dose 50 mg/kg", "conditions": "in vivo", "summary_of_the_method": "(§1)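 Male Kunming mice, ten in total, split into five groups; single oral dose in PEG 400/normal saline (70/30, v/v). Blood taken from submandibular or saphenous vein into K2EDTA tubes at 0.25, 0.5, 1, 2, 4, 8, 24, 48, 72 h. Plasma spun at about 4 °C and kept at -70 °C. Acetonitrile precipitation with dexamethasone internal standard, then LC-MS/MS against plasma standard curves.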"}, "[4]": {"test": "Cmax in male Kunming mouse at 2 mg/kg, po by LC-MS/MS analysis", "format": "ADME, organism-based", "parameters": "route oral, dose 2 mg/kg", "conditions": "in vivo", "summary_of_the_method": "as §1"}, "[5]": {"test": "Oral bioavailability in Sprague-Dawley rat at 20 mg/kg by LC-MS analysis", "format": "ADME, organism-based", "conditions": "in vivo"}, "[6]": {"test": "AUC (0 to t) in male Kunming mouse at 500 mg/kg, po by LC-MS/MS analysis", "format": "ADME, organism-based", "parameters": "dose 500 mg/kg", "conditions": "in vivo", "summary_of_the_method": "(§2)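 Male Kunming mice given oral compound in PEG 400/normal saline (70/30, V/V). Blood from submandibular or saphenous vein into K2EDTA tubes at 0.25 to 72 h. Plasma spun at 3200g near 4 °C, kept -70 °C, precipitated with acetonitrile plus dexamethasone internal standard. Quantified by LC-MS/MS against spiked blank-plasma standard curves.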"}, "[7]": {"test": "Half-life in male Kunming mouse at 2 mg/kg, po by LC-MS/MS analysis", "format": "ADME, organism-based", "conditions": "in vivo", "summary_of_the_method": "as §1"}, "[8]": {"test": "Sub-acute toxicity in Kunming mouse assessed as congestion in hepatic central vein at 50 mg/kg, po administered as single dose every other day for 14 days by H and E staining based assay", "format": "organism-based", "conditions": "in vivo, 336 h, time 14 day"}, "[9]": {"test": "Half-life in male Kunming mouse at 50 mg/kg, po by LC-MS/MS analysis", "format": "ADME, organism-based", "conditions": "in vivo", "summary_of_the_method": "as §1"}, "[10]": {"test": "Half-life in male Kunming mouse at 500 mg/kg, po by LC-MS/MS analysis", "format": "ADME, organism-based", "conditions": "in vivo", "summary_of_the_method": "as §2"}, "[11]": {"test": "AUC (0 to infinity) in male Kunming mouse at 50 mg/kg, po by LC-MS/MS analysis", "format": "ADME, organism-based", "parameters": "route oral, time infinity, dose 50 mg/kg", "conditions": "in vivo", "summary_of_the_method": "as §1"}, "[12]": {"molecular_target": "T1, Solute carrier family 22 member 12 (Homo sapiens, UniProt Q96S37)", "T1 sequence (Q96S37 whole entry)": "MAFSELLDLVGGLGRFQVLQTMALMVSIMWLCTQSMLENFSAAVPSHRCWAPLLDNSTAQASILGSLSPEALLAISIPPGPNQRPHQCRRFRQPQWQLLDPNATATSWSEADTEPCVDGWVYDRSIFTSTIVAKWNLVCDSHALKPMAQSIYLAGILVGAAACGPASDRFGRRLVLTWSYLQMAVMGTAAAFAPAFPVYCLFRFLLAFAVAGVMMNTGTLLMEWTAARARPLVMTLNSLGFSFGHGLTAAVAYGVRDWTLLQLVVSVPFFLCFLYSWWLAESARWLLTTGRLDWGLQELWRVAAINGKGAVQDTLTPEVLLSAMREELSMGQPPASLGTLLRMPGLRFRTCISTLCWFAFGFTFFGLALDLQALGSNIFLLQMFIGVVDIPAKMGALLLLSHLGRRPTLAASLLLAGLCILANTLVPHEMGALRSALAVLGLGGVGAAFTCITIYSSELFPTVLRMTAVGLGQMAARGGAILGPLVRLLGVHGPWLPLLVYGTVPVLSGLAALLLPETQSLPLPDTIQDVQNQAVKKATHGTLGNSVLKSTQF", "test": "Potency index, ratio of lesinurad IC50 to test compound IC50 for inhibition of human URAT1 expressed in HEK293T cells assessed as reduction in [14C]uric acid uptake preincubated for 15 mins followed by [14C]uric acid addition by liquid scintillation counting method", "format": "cell-based"}, "[13]": {"test": "Tmax in male Kunming mouse at 2 mg/kg, po by LC-MS/MS analysis", "format": "ADME, organism-based", "conditions": "in vivo", "summary_of_the_method": "as §1"}, "[14]": {"test": "Tmax in male Kunming mouse at 50 mg/kg, po by LC-MS/MS analysis", "format": "ADME, organism-based", "conditions": "in vivo", "summary_of_the_method": "as §1"}, "[15]": {"test": "AUC (0 to infinity) in male Kunming mouse at 500 mg/kg, po by LC-MS/MS analysis", "format": "ADME, organism-based", "parameters": "time infinity, route oral, dose 500 mg/kg", "conditions": "in vivo", "summary_of_the_method": "as §2"}, "[16]": {"test": "AUC (0 to infinity) in Sprague-Dawley rat at 20 mg/kg, po by LC-MS analysis", "format": "ADME, organism-based", "parameters": "route oral, time infinity, dose 20 mg/kg", "conditions": "in vivo"}, "[17]": {"test": "AUC (0 to t) in male Kunming mouse at 50 mg/kg, po by LC-MS/MS analysis", "format": "ADME, organism-based", "parameters": "dose 50 mg/kg", "conditions": "in vivo", "summary_of_the_method": "as §1"}, "[18]": {"molecular_target": "Voltage-gated inwardly rectifying potassium channel KCNH2 (Homo sapiens, UniProt Q12809)", "sequence (Q12809 whole entry)": "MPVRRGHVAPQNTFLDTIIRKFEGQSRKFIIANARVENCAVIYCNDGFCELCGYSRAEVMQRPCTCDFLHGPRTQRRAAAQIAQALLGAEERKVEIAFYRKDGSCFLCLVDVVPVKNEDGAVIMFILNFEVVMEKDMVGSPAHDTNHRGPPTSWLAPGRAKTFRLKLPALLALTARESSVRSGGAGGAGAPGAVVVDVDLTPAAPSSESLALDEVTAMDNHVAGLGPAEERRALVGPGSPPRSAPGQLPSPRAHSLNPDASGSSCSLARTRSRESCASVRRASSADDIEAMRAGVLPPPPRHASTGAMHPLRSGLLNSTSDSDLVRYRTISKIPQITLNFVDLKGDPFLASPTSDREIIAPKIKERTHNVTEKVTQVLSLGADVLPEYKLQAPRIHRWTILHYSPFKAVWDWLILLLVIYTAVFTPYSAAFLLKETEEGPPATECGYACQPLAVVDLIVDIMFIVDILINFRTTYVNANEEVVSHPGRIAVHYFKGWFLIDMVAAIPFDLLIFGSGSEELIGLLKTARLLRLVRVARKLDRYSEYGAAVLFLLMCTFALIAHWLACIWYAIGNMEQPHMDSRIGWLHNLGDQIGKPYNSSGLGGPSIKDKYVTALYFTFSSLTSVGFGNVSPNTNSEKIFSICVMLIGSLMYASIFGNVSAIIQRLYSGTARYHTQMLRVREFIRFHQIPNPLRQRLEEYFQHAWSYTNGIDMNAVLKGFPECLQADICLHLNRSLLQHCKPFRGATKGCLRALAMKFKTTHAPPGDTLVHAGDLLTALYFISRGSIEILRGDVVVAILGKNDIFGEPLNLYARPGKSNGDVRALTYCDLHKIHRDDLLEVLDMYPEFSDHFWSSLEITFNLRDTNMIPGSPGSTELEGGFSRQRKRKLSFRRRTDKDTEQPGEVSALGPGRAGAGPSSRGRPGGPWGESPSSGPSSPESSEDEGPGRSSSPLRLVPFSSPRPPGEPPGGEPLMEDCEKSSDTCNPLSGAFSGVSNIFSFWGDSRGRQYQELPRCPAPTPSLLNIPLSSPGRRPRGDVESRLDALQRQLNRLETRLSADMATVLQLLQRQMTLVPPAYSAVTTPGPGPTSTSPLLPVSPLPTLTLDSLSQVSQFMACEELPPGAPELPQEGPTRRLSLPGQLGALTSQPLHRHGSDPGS", "test": "Inhibition of human ERG expressed in HEK293 cells at -80 mV holding potential by whole cell voltage patch clamp assay", "format": "cell-based", "summary_of_the_method": "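Manual patch clamp on HEK293 cells stably expressing hERG, cultured at least 24 h at 37 °C, 5% CO2. Pipettes 3–5 MΩ. Current stabilized 3 min with vehicle before compound. Compound kept on until peak tail current stable (<5% change) for ~5 sweeps. Cisapride monohydrate used as reference.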"}, "Mus musculus": {"test_system": "Mus musculus", "test": "Hypouricemic activity in Kunming mouse model of xanthine/potassium oxonate-induced acute hyperuricemia assessed as decrease in serum uric acid level at 2 mg/kg administered 3 hrs prior to xanthine/potassium oxonate and measured after 6 hrs relative to control", "format": "functional", "parameters": "scale not given: the % may be the effect or the level left", "conditions": "time 9 hrs", "summary_of_the_method": "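Male Kunming mice, hyperuricemia induced by intragastric xanthine plus subcutaneous potassium oxonate (0.2 mL each). […] Groups: normal vehicle, untreated model, active control, test. Serum uric acid measured. Decrease ratio = (model SUA − compound SUA)/(model SUA − vehicle SUA).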"}, "Rattus norvegicus": {"organism": "Rattus norvegicus", "test": "Potency index, ratio of lesinurad to test compound for hypouricemic activity in rat model of xanthine/potassium oxonate-induced acute hyperuricemia assessed as decrease in serum uric acid level", "format": "functional"}, "[19]": {"test": "Cmax in male Kunming mouse at 500 mg/kg, po by LC-MS/MS analysis", "format": "ADME, organism-based", "parameters": "route oral, dose 500 mg/kg", "conditions": "in vivo", "summary_of_the_method": "as §2"}, "[20]": {"test": "Tmax in male Kunming mouse at 500 mg/kg, po by LC-MS/MS analysis", "format": "ADME, organism-based", "conditions": "in vivo", "summary_of_the_method": "as §2"}, "[21]": {"test": "Tmax in Sprague-Dawley rat at 20 mg/kg, po by LC-MS analysis", "format": "ADME, organism-based", "conditions": "in vivo"}, "[22]": {"test": "Sub-acute toxicity in female Kunming mouse assessed as increase in body weight at 50 mg/kg, po administered once every second day for 14 days", "format": "organism-based", "conditions": "in vivo, 336 h, time 14 day"}, "[23]": {"test": "Oral bioavailability in Sprague-Dawley rat at 10 mg/kg by LC-MS analysis", "format": "ADME, organism-based", "conditions": "in vivo", "summary_of_the_method": "(§3)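 Male Sprague-Dawley rats, two groups, dosed iv or orally; compound in PEG 400/normal saline (70/30, V/V). Oral blood from sinus jugularis at 5 min to 24 h, plasma by centrifugation at 2200 g, stored -20 °C. Plasma with internal standard precipitated by methanol, quantified by LC-MS against spiked blank-plasma standard curves. Mean ± SD, n = 5.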"}, "[24]": {"test": "Half-life in Sprague-Dawley rat at 10 mg/kg, po by LC-MS analysis", "format": "ADME, organism-based", "conditions": "in vivo", "summary_of_the_method": "as §3"}, "[25]": {"test": "AUC (0 to t) in Sprague-Dawley rat at 10 mg/kg, po by LC-MS analysis", "format": "ADME, organism-based", "parameters": "dose 10 mg/kg", "conditions": "in vivo", "summary_of_the_method": "as §3"}, "[26]": {"test": "Tmax in Sprague-Dawley rat at 10 mg/kg, po by LC-MS analysis", "format": "ADME, organism-based", "conditions": "in vivo", "summary_of_the_method": "as §3"}, "[27]": {"test": "AUC (0 to infinity) in Sprague-Dawley rat at 10 mg/kg, po by LC-MS analysis", "format": "ADME, organism-based", "parameters": "time infinity, route oral, dose 10 mg/kg", "conditions": "in vivo", "summary_of_the_method": "as §3"}},
  "data": [
    {"compound": "CC(Sc1nc2ncccc2n1-c1ccc(C2CC2)c2ccccc12)C(=O)O", "note": "(racemic)", "values": [
      {"measurement": "Cmax", "setting": "[1]", "result": 15500, "unit": "ng/mL"},
      {"measurement": "AUC(0-t)", "setting": "[2]", "result": 53.2, "unit": "µg·h/mL"},
      {"measurement": "Cmax", "setting": "[3]", "result": 37900, "unit": "ng/mL"},
      {"measurement": "Cmax", "setting": "[4]", "result": 2080, "unit": "ng/mL"},
      {"measurement": "bioavailability", "setting": "[5]", "result": 76.3, "unit": "%"},
      {"measurement": "AUC(0-t)", "setting": "[6]", "result": 2960, "unit": "µg·h/mL"},
      {"measurement": "half-life", "setting": "[7]", "result": 4.24, "unit": "h"},
      {"measurement": "Activity", "setting": "[8]", "result": "Non-Toxic"},
      {"measurement": "half-life", "setting": "[9]", "result": 7.06, "unit": "h"},
      {"measurement": "half-life", "setting": "[10]", "result": 3.9, "unit": "h"},
      {"measurement": "AUC(0-inf)", "setting": "[11]", "result": 335, "unit": "µg·h/mL"},
      {"measurement": "Ratio IC50", "setting": "[12]", "result": "> 8"},
      {"measurement": "Tmax", "setting": "[13]", "result": 0.5, "unit": "h"},
      {"measurement": "Tmax", "setting": "[14]", "result": 1.67, "unit": "h"},
      {"measurement": "AUC(0-inf)", "setting": "[15]", "result": 2960, "unit": "µg·h/mL"},
      {"measurement": "AUC(0-inf)", "setting": "[16]", "result": 88.8, "unit": "µg·h/mL"},
      {"measurement": "AUC(0-t)", "setting": "[17]", "result": 335, "unit": "µg·h/mL"},
      {"measurement": "IC50", "setting": "[18]", "result": "> 30", "unit": "µM"},
      {"measurement": "Activity", "setting": "Mus musculus", "result": 92.89, "unit": "%"},
      {"measurement": "Ratio", "setting": "Rattus norvegicus", "result": 1.6},
      {"measurement": "Cmax", "setting": "[19]", "result": 149000, "unit": "ng/mL"},
      {"measurement": "Tmax", "setting": "[20]", "result": 18.7, "unit": "h"},
      {"measurement": "Tmax", "setting": "[21]", "result": 2, "unit": "h"},
      {"measurement": "Activity", "setting": "[22]", "result": "Non-Toxic"}
    ]},
    {"compound": "O=C(CSc1nnc(Br)n1-c1ccc(C2CC2)c2ccccc12)NS(=O)(=O)c1ccc(Br)cc1", "values": [
      {"measurement": "Activity", "setting": "[8]", "result": "Non-Toxic"},
      {"measurement": "bioavailability", "setting": "[23]", "result": 63.4, "unit": "%"},
      {"measurement": "half-life", "setting": "[24]", "result": 3.4, "unit": "h"},
      {"measurement": "AUC(0-t)", "setting": "[25]", "result": 19.4, "unit": "µg·h/mL"},
      {"measurement": "Tmax", "setting": "[26]", "result": 1.8, "unit": "h"},
      {"measurement": "Activity", "setting": "Mus musculus", "result": 97.84, "unit": "%"},
      {"measurement": "AUC(0-inf)", "setting": "[27]", "result": 19.6, "unit": "µg·h/mL"},
      {"measurement": "Activity", "setting": "[22]", "result": "Non-Toxic"}
    ]}
  ]
}
